Results from ChEMBL document CHEMBL2169794, “Induction of apoptosis by 3-amino-6-(3-aminopropyl)-5,6-dihydro-5,11-dioxo-11H-indeno[1,2-c]isoquinoline via modulation of MAPKs (p38 and c-Jun N-terminal kinase) and c-Myc in HL-60 human leukemia cells” (J Nat Prod, 2012).
The source made the active and inactive calls. No cut-off for these calls is given here.

Experiments:
[1] = system: HL-60; assay: Effect on total p38MAPK protein expression in human HL60 cells at 1 uM incubated for 1 to 24 hrs by Western blot method; assay type: functional, cell-based
Procedure, shortened: (§1)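 HL-60 cells exposed to 1 µM test agent for the indicated times, then lysed. 15 µg protein run on 12% SDS-PAGE, blotted to PVDF, probed overnight at 4 °C with antibodies to phospho- or total ERK1/2, p38 (Thr180/Tyr182), SAPK/JNK (Thr183/Tyr185) or c-Myc. HRP secondary, chemiluminescent read-out.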

[2] = system: HL-60; assay: Cell cycle arrest in human HL60 cells assessed as accumulation at G2/M phase at 0.5 uM by NIM-DAPI staining based flow cytometry (reference value: 13.2 +/- 2.8%); assay type: functional
[3] = system: HL-60; assay: Cell cycle arrest in human HL60 cells assessed as accumulation at subG0/G1 phase at 0.0625 uM by NIM-DAPI staining based flow cytometry (reference value: 2.8 +/- 0.8%); assay type: functional
[4] = system: HL-60; assay: Cell cycle arrest in human HL60 cells assessed as accumulation at subG0/G1 phase at 1 uM by NIM-DAPI staining based flow cytometry (reference value: 2.8 +/- 0.8%); assay type: functional
[5] = system: HL-60; assay: Cell cycle arrest in human HL60 cells assessed as accumulation at subG0/G1 phase at 0.5 uM by NIM-DAPI staining based flow cytometry (reference value: 2.8 +/- 0.8%); assay type: functional
[6] = system: HL-60; assay: Cell cycle arrest in human HL60 cells assessed as accumulation at G2/M phase at 0.0625 uM by NIM-DAPI staining based flow cytometry (reference value: 13.2 +/- 2.8%); assay type: functional
[7] = system: HL-60; assay: Induction of cleaved caspase 3 expression in human HL60 cells at 0.25 to 2 uM incubated for 24 hrs by Western blotting method; assay type: functional, cell-based
Procedure, shortened: (§2)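 HL-60 cells exposed for 24 h to the stated concentrations and lysed; protein measured by Bradford. Lysate (15 µg) run on 12% SDS-PAGE and transferred to PVDF. Blocked in 5% milk/TBST for 1 h, primary antibody overnight at 4 °C, HRP secondary for 2 h at room temperature, chemiluminescent detection.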

[8] = system: HL-60; assay: Induction of apoptosis assessed as increase in caspase 3/7 enzyme activity in human HL60 cells at 1 uM incubated for 24 to 72 hrs by luminometry relative to untreated control; assay type: functional
Procedure, shortened: (§3)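 HL-60 cells treated with serial dilutions in 96-well plates for 24, 48 and 72 h. Luminogenic caspase-3/7, caspase-8 or caspase-9 substrate reagent added for 3 h at room temperature, then luminescence read. Results are expressed as fold over DMSO vehicle control.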

[9] = system: HL-60; assay: Effect on total ERK1/2 protein expression in human HL60 cells at 1 uM incubated for 1 to 24 hrs by Western blot method; assay type: functional, cell-based; procedure, shortened: as §1
[10] = system: HL-60; assay: Effect on total SAPK/JNK protein expression in human HL60 cells at 1 uM incubated for 1 to 24 hrs by Western blot method; assay type: functional, cell-based; procedure, shortened: as §1
[11] = system: HL-60; assay: Induction of PARP cleavage in human HL60 cells 2 uM incubated for 24 hrs by Western blot method; assay type: functional, cell-based; procedure, shortened: as §2
[12] = system: HL-60; assay: Induction of apoptosis assessed as increase in caspase 8 enzyme activity in human HL60 cells at 1 uM incubated for 24 to 72 hrs by luminometry relative to untreated control; assay type: functional, cell-based; procedure, shortened: as §3
[13] = molecular target: MAP kinase p38 (Homo sapiens) (UniProt O15264+Q15759+Q16539+P53778); assay: Induction of p38 MAPK phosphorylation in human HL60 cells at 1 uM incubated for 1 to 24 hrs by Western blot method; assay type: cell-based; settings: HL-60; procedure, shortened: as §1
[14] = system: HL-60; assay: Antiproliferative activity against human HL60 cells after 72 hrs by MTT assay; assay type: functional, cell-based; settings: HL-60, 72 h
Procedure, shortened: (§4)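 HL-60 cells seeded at 2×10^4 per well, treated after 24 h with serial dilutions (0.0625-1 µM) for 24, 48, 72 or 96 h; DMSO 0.1% vehicle control. MTT added (final 500 µg/mL) for 4 h, formazan dissolved in DMSO, OD at 540 nm. Inhibition calculated relative to vehicle control after subtracting time-zero reading; IC50 by curve fitting; n = 6 per group.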

[15] = system: HL-60; assay: Induction of apoptosis in human HL60 cells assessed as necrotic cells level at 2 uM incubated for 24 hrs by annexinV/7-AAD double staining based flow cytometry (reference value: 3.45%); assay type: functional
[16] = system: HL-60; assay: Induction of PARP cleavage in human HL60 cells 1 uM incubated for 24 hrs by Western blot method; assay type: functional, cell-based; procedure, shortened: as §2
[17] = system: HL-60; assay: Induction of apoptosis in human HL60 cells assessed as viable cells level at 2 uM incubated for 24 hrs by annexinV/7-AAD double staining based flow cytometry (reference value: 92.44%); assay type: functional
[18] = system: HL-60; assay: Down regulation of c-Myc protein expression in human HL60 cells at 1 uM after 2 hrs by Western blot method; assay type: functional, cell-based; procedure, shortened: as §1
[19] = system: HL-60; assay: Antiproliferative activity against human HL60 cells after 48 hrs by MTT assay; assay type: functional, cell-based; settings: HL-60, 48 h; procedure, shortened: as §4
[20] = system: HL-60; assay: Cell cycle arrest in human HL60 cells assessed as accumulation at subG0/G1 phase at 0.25 uM by NIM-DAPI staining based flow cytometry (reference value: 2.8 +/- 0.8%); assay type: functional
[21] = system: HL-60; assay: Induction of apoptosis in human HL60 cells assessed as viable cells level at 1 uM incubated for 24 hrs by annexinV/7-AAD double staining based flow cytometry (reference value: 92.44%); assay type: functional
[22] = system: HL-60; assay: Antiproliferative activity against human HL60 cells after 96 hrs by MTT assay; assay type: functional, cell-based; settings: HL-60, 96 h; procedure, shortened: as §4
[23] = system: HL-60; assay: Induction of apoptosis assessed as increase in caspase 9 enzyme activity in human HL60 cells at 1 uM incubated for 24 to 72 hrs by luminometry relative to untreated control; assay type: functional; procedure, shortened: as §3
[24] = system: HL-60; assay: Induction of apoptosis in human HL60 cells assessed as early apoptotic cells level at 2 uM incubated for 24 hrs by annexinV/7-AAD double staining based flow cytometry (reference value: 3.68%); assay type: functional
[25] = system: HL-60; assay: Antiproliferative activity against human HL60 cells after 24 hrs by MTT assay; assay type: functional, cell-based; settings: HL-60, 24 h; procedure, shortened: as §4
[26] = system: HL-60; assay: Cell cycle arrest in human HL60 cells assessed as accumulation at G2/M phase at 0.25 uM by NIM-DAPI staining based flow cytometry (reference value: 13.2 +/- 2.8%); assay type: functional
[27] = system: HL-60; assay: Induction of apoptosis in human HL60 cells assessed as late apoptotic cells level at 2 uM incubated for 24 hrs by annexinV/7-AAD double staining based flow cytometry (reference value: 0.43%); assay type: functional
[28] = system: HL-60; assay: Induction of apoptosis in human HL60 cells assessed as necrotic cells level at 1 uM incubated for 24 hrs by annexinV/7-AAD double staining based flow cytometry (reference value: 3.45%); assay type: functional
[29] = system: HL-60; assay: Cell cycle arrest in human HL60 cells assessed as accumulation at G2/M phase at 0.125 uM by NIM-DAPI staining based flow cytometry (reference value: 13.2 +/- 2.8%); assay type: functional
[30] = system: HL-60; assay: Induction of cleaved caspase 7 expression in human HL60 cells at 0.25 to 2 uM incubated for 24 hrs by Western blotting method; assay type: functional, cell-based; procedure, shortened: as §2
[31] = system: HL-60; assay: Reduction in mitochondrial transmembrane electric potential in human HL60 cells 1 uM incubated for 96 hrs by DiOC6(3) dye staining based flow cytometry; assay type: functional, cell-based
Procedure, shortened: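 HL-60 cells given DMSO vehicle or 1 µM test agent for 96 h, then loaded with 100 nM DiOC6(3) for 30 min at 37 °C. After washing and resuspension in PBS, the cells were read at once by flow cytometry in FL-1.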

[32] = system: HL-60; assay: Cell cycle arrest in human HL60 cells assessed as accumulation at subG0/G1 phase at 0.125 uM by NIM-DAPI staining based flow cytometry (reference value: 2.8 +/- 0.8%); assay type: functional
[33] = system: HL-60; assay: Induction of apoptosis in human HL60 cells assessed as early apoptotic cells level at 1 uM incubated for 24 hrs by annexinV/7-AAD double staining based flow cytometry (reference value: 3.68%); assay type: functional
[34] = system: HL-60; assay: Induction of apoptosis in human HL60 cells assessed as late apoptotic cells level at 1 uM incubated for 24 hrs by annexinV/7-AAD double staining based flow cytometry (reference value: 0.43%); assay type: functional
[35] = molecular target: c-Jun N-terminal kinase, JNK (Homo sapiens) (UniProt P45983+P53779+P45984); assay: Induction of JNK phosphorylation in human HL60 cells at 1 uM incubated for 1 to 24 hrs by Western blot method; assay type: cell-based; settings: HL-60; procedure, shortened: as §1

Cl.Cl.NCCCn1c2c(c3ccc(N)cc3c1=O)C(=O)c1ccccc1-2
Activity [1]: inactive | Activity [2]: 27.6% | Activity [3]: 4.6% | Activity [4]: 26.5% | Activity [5]: 11.1% | Activity [6]: 22% | Activity [7]: Active | fold change (FC) [8]: 12.6 | Activity [9]: inactive | Activity [10]: inactive | Activity [11]: Active | Activity [12]: inactive | Activity [13]: Active | IC50 [14]: 0.15 µM | Activity [15]: 4.57% | Activity [16]: Active | Activity [17]: 37.6% | Activity [18]: Active | IC50 [19]: 0.35 µM | Activity [20]: 6.1% | Activity [21]: 57.62% | IC50 [22]: 0.086 µM | fold change (FC) [23]: 7.8 | Activity [24]: 51.56% | IC50 [25]: 0.8 µM | Activity [26]: 45% | Activity [27]: 6.27% | Activity [28]: 2.99% | Activity [29]: 39.6% | Activity [30]: Active | Activity [31]: Active | Activity [32]: 6% | Activity [33]: 34.18% | Activity [34]: 5.21% | Activity [35]: Active
